Assay results reported in article PMC11565791 (bioRxiv, 2025).
Substitutions are numbered along the chain they refer to. In names and notes the source's numbering stands.

Columns and labels:
[1] = tested on: pSwi6 S18/24A (CKII-phosphorylated) (Schizosaccharomyces pombe); test: fluorescence polarization
[2] = tested on: pSwi6 (CKII-phosphorylated Swi6) (Schizosaccharomyces pombe); test: fluorescence polarization; details: histone H3 Kc9me3 (methyl-lysine analog)
[3] = tested on: spreading 'orange' reporter (mKO2); test: Flow cytometry, MAT ΔREIII HSS 'orange' spreading reporter; type: cell-based, Schizosaccharomyces pombe; details: for spreading phenotype: Figure 3E-J run (fully separate from Figure 1)
Outline: (§1)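 Strains from −80°C stocks were revived on YES plates. Cells were grown overnight in 200 μL YES at 32°C to saturation. The next morning they were diluted 1:25 in YES into mid-log phase and analysed by flow cytometry for single-cell reporter fluorescence. Compensation and analysis followed a prior protocol.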

[4] = tested on: nucleation 'green' reporter (SF-GFP); test: Flow cytometry, MAT ΔREIII HSS 'green' nucleation reporter; type: cell-based, Schizosaccharomyces pombe; details: separate experiment with Δckb1, SFigure 1J–L
Outline: as §1

[5] = tested on: H3K9me3 peptide (fluoresceinated H3 1-20); details: H3K9me3 vs H3K9me0 peptide; ref Canzio et al. 2011; cited from earlier work
H3Kc9me3 mononucleosomes = test: Fluorescence polarization, H3Kc9me3; type: binding; details: for specificity for H3K9me3 mark on nucleosomes: H3Kc9me3 vs H3K9me0 nucleosomes; for tighter binding to H3Kc9me3 nucleosome than to H3K9me3 peptide: Kd nucleosome vs Kd tail peptide
[6] = tested on: H3K9me3 peptide (fluoresceinated H3 1-20); test: Fluorescence polarization, H3K9me3 tail peptide; type: binding
Outline: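 Fluoresceinated H3 1–20 K9me3 or K9me0 peptide was fixed at 100 nM. Purified Swi6, unphosphorylated or CK2-phosphorylated, was titrated at 0–200 μM. Fluorescence polarization was read at ex 485 / em 528 nm; Kd derived by curve fitting.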

[7] = tested on: unpSwi6 (unphosphorylated Swi6) (Schizosaccharomyces pombe); test: fluorescence polarization; details: histone H3K9 unmethylated
genomic loci = test: anti-pS18-pS24 ChIP-seq; type: cell-based, S. pombe; details: wildtype; SFigure 8F
Outline: (§2)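 FLAG ChIP: strains express FLAG-tagged Swi6 variants; IP with M2 anti-FLAG. pS18-pS24 ChIP: untagged strains; IP with anti-pS18-pS24 antibody; lysis buffer also contains 0.1 mM orthovanadate and 60 mM β-glycerophosphate. Both: grown to saturation in YES at 32°C, then 2 h at 18°C. 600×10^6 cells fixed with 1.5 mM EGS (30 min), then 1% formaldehyde (30 min). Drosophila spike-in added; three technical replicates; spike-in-adjusted cpm.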

SEC-MALS + cross-linking = target: the molecule itself; test: SEC-MALS + cross-linking
H3K9me2 = H3K9me2 ChIP-seq; type: cell-based, S. pombe
Outline: (§3)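 Cells were grown overnight in YES at 32°C to saturation, diluted to OD 0.03 and grown to OD 1. 300×10^6 cells were fixed with 1% formaldehyde only and quenched with glycine. Chromatin was bead-beaten and sheared, then immunoprecipitated overnight at 4°C with anti-H3K9me2 or anti-H3K9me3. Reverse-crosslinked with proteinase K at 65°C. 40 bp paired-end reads; ChIP/input signal, mean of three repeats with 95% CI.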

H3K9me3 = H3K9me3 ChIP-seq; type: cell-based, S. pombe
Outline: as §3

[8] = tested on: genomic loci (nucleators, spreading zones, euchromatin); test: FLAG-Swi6 ChIP-seq; type: cell-based, S. pombe; details: for FLAG-Swi6 accumulation at nucleation sites versus wildtype: spike-in normalized, Figure 5B
Outline: as §2

heterochromatin foci = test: Swi6-GFP live cell imaging of nuclear foci; type: cell-based, S. pombe; details: Figure 4E,F
Outline: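 Swi6-GFP strains in a Sad1-mKO2 background were grown on YES 225 agar at 32°C for 3–5 days. Cells were then cultured in liquid YES 225 at 30°C with 250 rpm shaking to OD 0.2–0.6 before live-cell imaging.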

[9] = MAT ΔREIII HSS, mean of three repeats

Molecule: H3Kc9me3 (MLA) mononucleosome, 601 DNA 147 bp
- binding signal (relative Kd (pSwi6 on H3Kc9me3 = 1)) ([1]; histone H3 Kc9me3 (methyl-lysine analog)): 0.38
- binding signal (relative Kd (reference)) [2]: 1

Molecule: wildtype swi6: wildtype swi6 open reading frame in MAT ΔREIII HSS strain [reference compound]
- 'orange' (spreading) reporter cells ON ([3]; separate experiment with Δckb1, SFigure 1J–L): 7.04%
- 'green' (nucleation) reporter cells ON [4]: 0.36%

Molecule: unpSwi6: recombinant Swi6 expressed in E. coli without CKII, His tag removed by TEV
- specificity for H3K9me3 peptide, previously reported [5]: ~ 130 X
- specificity for H3K9me3 mark on nucleosomes (H3Kc9me3 mononucleosomes): 19.4 X
- tighter binding to H3Kc9me3 nucleosome than to H3K9me3 peptide (H3Kc9me3 mononucleosomes): 68 X

Molecule: pSwi6: Swi6 co-expressed with Casein Kinase II (CKII) in E. coli
- specificity for H3K9me3 peptide ([6]; H3K9me3 vs H3K9me0 peptide): ~ 93 X
- preference for H3K9me3 versus H3K9me2 peptides ([6]; SFigure 4C): ~ 2.2 X
- decrease in nucleosome affinity by phosphorylation, overall (pSwi6 vs unpSwi6) (H3Kc9me3 mononucleosomes; Figure 4D): 12 X
- specificity for H3K9me3 mark on nucleosomes (H3Kc9me3 mononucleosomes): 19 X
- tighter binding to H3Kc9me3 nucleosome than to H3K9me3 peptide (H3Kc9me3 mononucleosomes): 1.7 X

Molecule: H3K9me0 mononucleosome, 601 DNA 147 bp
- binding signal (relative Kd (pSwi6 on H3Kc9me3 = 1)) ([1]; histone H3K9 unmethylated): 1.67
- Kd [7]: 2330 nM

Molecule: FLAG-Swi6: 3XFLAG tagged wildtype Swi6 at endogenous locus
- pS18-pS24 pool versus overall FLAG-Swi6 accumulation (genomic loci): no significant differences in accumulation between the overall Swi6 pool and the pS18-pS24 pool

B1: phosphorylated Swi6 (pSwi6) (natural protein)
chain: MKKGGVRSYRRSSTSKRSVIDDDSEPELPSMTKEAIASHKADSGSSDNEVESDHESKSSSKKLKENAKEEEGGEEEEEDEYVVEKVLKHRMARKGGGYEYLLKWEGYDDPSDNTWSSEADCSGCKQLIEAYWNEHGGRPEPSKRKRTARPKKPEAKEPSPKSRKTDEDKHDKDSNEKIEDVNEKTIKFADKSQEEFNENGPPSGQPNGHIESDNESKSPSQKESNESEDIQIAETPSNVTPKKKPSPEVPKLPDNRELTVKQVENYDSWEDLVSSIDTIERKDDGTLEIYLTWKNGAISHHPSTITNKKCPQKMLQFYESHLTFRENE
- stoichiometry N (SEC-MALS + cross-linking): 8

B2: swi6^loopX: ARK loop in the CD mutant (R93A and K94A) (protein, UniProt P40381 1-328, looked up, variant R93A K94A)
Chromatin-associated protein …: B1 chain with R93A, K94A
- spreading phenotype [3]: moderate spreading defect

B3: swi6^S18/24A: swi6 mutant S18A and S24A (protein, UniProt P40381 1-328, looked up, variant S18A S24A)
Chromatin-associated protein …: B1 chain with S18A, S24A
- H3K9me2 in nucleators versus wildtype (H3K9me2; 300bp bins, SFigure 2): H3K9me2 is elevated in almost all nucleators
- H3K9me2 level at MAT locus (H3K9me2; [9]): maintained similar levels of H3K9me2 to wildtype swi6
- distance to the left of tlh2 at which H3K9me2 levels begin to drop (H3K9me2; tel IIR, relative to wildtype): ~ 6.4 kb
- H3K9me3 level at MAT locus (H3K9me3; [9]): much more closely mirrored Δswi6
- H3K9me2 and H3K9me3 at mei4 (H3K9me3; heterochromatin island mei4, SFigure 3A): no distinguishable differences
- spreading phenotype [3]: more severe spreading defect than the oligomerization surface mutants alone

B4: FLAG-Swi6^6S/A: 3XFLAG tagged Swi6 S18/24/117–220A (protein, UniProt P40381 1-328, looked up, variant S18A S24A S117A S192A S212A S220A)
Chromatin-associated protein …: B1 chain with S18A, S24A, S117A, S192A, S212A, S220A
modifications: 3XFLAG tag
- FLAG-Swi6 accumulation at nucleation sites versus wildtype [8]: decline in accumulation

B5: Swi6^6S/A -GFP: C-terminally super fold-GFP tagged Swi6 6S/A (protein, UniProt P40381 1-328, looked up, variant S18A S24A S117A S192A S212A S220A)
Chromatin-associated protein …: B1 chain with S18A, S24A, S117A, S192A, S212A, S220A
modifications: C-terminal superfolder GFP tag
- partitioning relative to heterochromatin foci (heterochromatin foci): partition away from heterochromatin foci

B6: swi6^loopX-S18/24A: double mutant of loopX and S18/24A (protein, UniProt P40381 1-328, looked up, variant S18A S24A R93A K94A)
Chromatin-associated protein …: B1 chain with S18A, S24A, R93A, K94A
- spreading phenotype [3]: largely mimics that of swi6^S18/24A

B7: FLAG-Swi6^S18/24A: 3XFLAG tagged Swi6 S18/24A (protein, UniProt P40381 1-328, looked up, variant S18A S24A)
Chromatin-associated protein …: B1 chain with S18A, S24A
modifications: 3XFLAG tag
- FLAG-Swi6 accumulation at nucleation sites versus wildtype [8]: decline in accumulation
- FLAG-Swi6 accumulation at cen I & II ([8]; versus wildtype, Figure 5E, SFigure 7A): accumulates less than wildtype within previously mapped siRNA generating centers
- FLAG-Swi6 accumulation at H3K9me2-negative loci ([8]; versus wildtype, Figure 5F,G): accumulates above wildtype at several H3K9me2 negative loci

B8: Swi6^S18/24A-GFP: C-terminally super fold-GFP tagged Swi6 S18/24A (protein, UniProt P40381 1-328, looked up, variant S18A S24A)
Chromatin-associated protein …: B1 chain with S18A, S24A
modifications: C-terminal superfolder GFP tag
- partitioning relative to heterochromatin foci (heterochromatin foci): partition away from heterochromatin foci
